Among the data in ChEMBL document CHEMBL4043127, “ATP-competitive, marine derived natural products that target the DEAD box helicase, eIF4A” (Bioorg Med Chem Lett, 2017) are inhibition, IC50 and Kis values, retold here.

Assay [1] concerns the target Eukaryotic initiation factor 4A-I (Homo sapiens) (UniProt P60842). Description: Inhibition of eIF4A (unknown origin) expressed in Escherichia coli BL21(DE3) at 100 uM preincubated for 10 mins followed by ATP and fluorescently-labeled RNA addition measured after 10 mins by real-time fluorescence assay. The method, boiled down: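 Recombinant eIF4A from E. coli BL21(DE3), Talon-purified, at 500 nM in pH 6.0 MES-KOH buffer (10 mM K acetate, 2.5 mM MgCl2, 1% glycerol, 1 mM DTT). Preincubated with 100 µM compound (2% DMSO final) for 10 min at 22°C. Started with 50 nM labeled RNA plus 1 mM ATP, then real-time fluorescence read for 10 min at 25°C. Percent inhibition from slopes versus DMSO and water (no-ATP) controls.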

Assay [2] shares this target. The assay is described as follows: Inhibition of eIF4A1 (unknown origin) expressed in Escherichia coli BL21(DE3) at 0.01 to 100 uM using Poly(U) RNA as substrate preincubated for 10 mins followed by substrate addition measured after 60 mins by malachite green dye-based assay. An outline of the steps:
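Compound dilutions 100 to 0.0457 µM, 2% DMSO final, 10 min at 37°C. ATP added and reaction run 60 min at 37°C, then malachite green OD660 read. DMSO 2% and 20 mM EDTA served as controls. IC50 from semi-log fit.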

Assay [3] addresses Transitional endoplasmic reticulum ATPase (Homo sapiens, UniProt P55072). The assay is described as follows: Inhibition of p97 (unknown origin) expressed in Escherichia coli BL21(DE3) preincubated for 10 mins followed by ATP addition measured after 60 mins by malachite green dye-based assay. An outline of the steps:
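Compound series 100 to 0.0457 µM, 2% DMSO final, 10 min at 37°C. Started with 200 µM ATP, incubated 60 min at 37°C, then malachite green OD660 read. IC50 from semi-log fit of normalized % inhibition.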

In assay [4] the target is ATP-dependent RNA helicase DDX39A (Homo sapiens, UniProt O00148). Description: Inhibition of DDX39A (unknown origin) expressed in Escherichia coli BL21(Rosetta 2) preincubated for 10 mins followed by ATP addition measured after 60 mins by malachite green dye-based assay. An outline of the steps: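 His-tagged DDX39A at 500 nM in MES-KOH pH 6.0 buffer (10 mM KOAc, 2.5 mM MgCl2, 1% glycerol, 1 mM DTT). Eight-point 3-fold series 100 to 0.0457 µM, 2% DMSO final, 10 min preincubation at 37°C. Started with 250 µM ATP, 60 min at 37°C, then malachite green read at OD660. EDTA 20 mM served as positive control. IC50 by semi-log fit of normalized inhibition.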
Chain of ATP-dependent RNA helicase DDX39A (O00148 whole entry): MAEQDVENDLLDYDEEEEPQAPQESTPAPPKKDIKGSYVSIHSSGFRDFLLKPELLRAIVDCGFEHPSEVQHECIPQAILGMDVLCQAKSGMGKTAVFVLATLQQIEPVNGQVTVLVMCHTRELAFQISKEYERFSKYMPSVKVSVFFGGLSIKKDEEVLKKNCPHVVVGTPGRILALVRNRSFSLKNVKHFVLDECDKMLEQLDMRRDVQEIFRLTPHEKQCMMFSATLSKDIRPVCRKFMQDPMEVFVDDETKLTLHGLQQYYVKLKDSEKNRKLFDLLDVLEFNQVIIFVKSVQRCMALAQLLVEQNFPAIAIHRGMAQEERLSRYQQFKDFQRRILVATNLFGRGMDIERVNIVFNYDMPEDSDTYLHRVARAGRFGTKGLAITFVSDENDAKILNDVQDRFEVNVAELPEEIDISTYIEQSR

Assay [5] deals with Probable ATP-dependent RNA helicase DDX17 (Homo sapiens, UniProt Q92841). The assay is described as follows: Inhibition of DDX17 (unknown origin) expressed in Escherichia coli BL21(DE3) preincubated for 10 mins followed by ATP addition measured after 120 mins by malachite green dye-based assay. An outline of the steps: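 Compound gradient 100 to 0.0457 µM (3-fold), final DMSO 2%, 10 min at 37°C. Reaction started with 250 µM ATP at 37°C, phosphate read by malachite green OD660 at 120 min. IC50 from normalized % inhibition versus log concentration.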
Chain of Probable ATP-dependent RNA helicase DDX17 (Q92841 whole entry): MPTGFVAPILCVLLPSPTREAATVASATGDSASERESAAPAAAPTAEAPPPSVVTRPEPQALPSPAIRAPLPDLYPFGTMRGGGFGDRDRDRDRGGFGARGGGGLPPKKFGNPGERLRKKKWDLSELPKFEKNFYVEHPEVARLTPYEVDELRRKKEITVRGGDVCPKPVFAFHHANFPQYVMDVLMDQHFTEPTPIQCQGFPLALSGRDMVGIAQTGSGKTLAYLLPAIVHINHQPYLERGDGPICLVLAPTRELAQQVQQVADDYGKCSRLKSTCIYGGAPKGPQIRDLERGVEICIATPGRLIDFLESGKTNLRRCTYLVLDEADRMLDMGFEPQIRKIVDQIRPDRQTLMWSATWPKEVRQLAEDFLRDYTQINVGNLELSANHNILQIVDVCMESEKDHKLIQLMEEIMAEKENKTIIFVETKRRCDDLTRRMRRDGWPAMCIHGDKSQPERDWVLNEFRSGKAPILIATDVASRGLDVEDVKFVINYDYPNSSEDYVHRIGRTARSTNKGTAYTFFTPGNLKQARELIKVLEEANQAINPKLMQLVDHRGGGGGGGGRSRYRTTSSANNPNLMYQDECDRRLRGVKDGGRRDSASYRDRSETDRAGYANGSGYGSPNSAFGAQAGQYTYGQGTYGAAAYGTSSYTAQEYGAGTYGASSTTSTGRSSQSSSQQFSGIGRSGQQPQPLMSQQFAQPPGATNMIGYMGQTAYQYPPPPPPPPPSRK

The target of assay [6] is ATP-dependent RNA helicase DDX3X (Homo sapiens, UniProt O00571). Description: Inhibition of DDX3 (unknown origin) preincubated for 10 mins followed by ATP addition by malachite green dye-based assay. The method, boiled down: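 Compounds 100 to 0.0457 µM, 2% DMSO final, 10 min at 37°C. Initiated with 250 µM ATP at 37°C. Released phosphate detected with malachite green at OD660. IC50 fitted from normalized percent inhibition on a semi-log plot.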
Chain of ATP-dependent RNA helicase DDX3X (O00571 whole entry): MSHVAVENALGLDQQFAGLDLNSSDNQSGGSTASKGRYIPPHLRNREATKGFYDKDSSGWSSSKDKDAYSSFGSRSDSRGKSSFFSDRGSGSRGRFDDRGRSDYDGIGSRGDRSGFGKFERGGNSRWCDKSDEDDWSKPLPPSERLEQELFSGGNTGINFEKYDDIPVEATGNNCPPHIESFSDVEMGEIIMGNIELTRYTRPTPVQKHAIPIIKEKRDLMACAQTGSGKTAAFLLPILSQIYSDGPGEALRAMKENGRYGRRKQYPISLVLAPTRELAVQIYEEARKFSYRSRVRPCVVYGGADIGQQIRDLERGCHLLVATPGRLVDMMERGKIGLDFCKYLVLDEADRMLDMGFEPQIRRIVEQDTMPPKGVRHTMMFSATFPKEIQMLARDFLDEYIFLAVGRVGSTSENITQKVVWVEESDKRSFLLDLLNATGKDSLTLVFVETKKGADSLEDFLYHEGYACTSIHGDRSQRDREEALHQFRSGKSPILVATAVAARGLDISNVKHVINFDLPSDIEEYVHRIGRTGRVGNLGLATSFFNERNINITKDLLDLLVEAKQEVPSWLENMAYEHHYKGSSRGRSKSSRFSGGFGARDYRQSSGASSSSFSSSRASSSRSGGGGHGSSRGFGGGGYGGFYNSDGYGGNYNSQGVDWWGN

The target of assay [7] is Heat shock 70 kDa protein 1A (Homo sapiens, UniProt P0DMV8). The assay is described as follows: Inhibition of HSPA1A (unknown origin) expressed in Escherichia coli BL21(DE3) preincubated for 10 mins followed by ATP addition by malachite green dye-based assay. An outline of the steps:
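His-tagged HSPA1A, induced at 16°C, used at 1,000 nM in 50 mM Tris-HCl pH 7.4, 150 mM KCl, 10 mM MgCl2. Compounds 100 to 0.0457 µM, 2% DMSO final, 10 min preincubation at 37°C. Reaction started with 200 µM ATP at 37°C, phosphate detected by malachite green OD660. IC50 by semi-log fit of normalized inhibition.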

Assay [8] concerns the target Eukaryotic initiation factor 4A-I (Homo sapiens) (UniProt P60842). Description: Inhibition of eIF4A (unknown origin) expressed in Escherichia coli BL21(DE3) at 100 uM preincubated for 10 mins followed by ATP and fluorescently-labeled RNA addition measured after 10 mins by real-time fluorescence assay relative to control. An outline of the steps:
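Real-time fluorescence helicase assay. eIF4A at 500 nM in MES-KOH pH 6.0 buffer, preincubated 10 min at 22°C with compound at 100 µM, 2% DMSO final. Started with 50 nM labeled RNA plus 1 mM ATP, or water as control, and read for 10 min at 25°C. % inhibition = 100 − ((A−B)/(C−B)×100), using the slopes of compound (A), water (B) and DMSO (C) traces.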

The target is the same in assay [9].

What is called inhibition is how much of the control response was suppressed. A word on the IC50: it is the concentration at which inhibition is half-maximal.

Molecules are shown by their SMILES. The source made the active and inactive calls. The calls are words filed in the database; no cut-off is given here.

Chain of Eukaryotic initiation factor 4A-I (Homo sapiens) (P60842 whole entry): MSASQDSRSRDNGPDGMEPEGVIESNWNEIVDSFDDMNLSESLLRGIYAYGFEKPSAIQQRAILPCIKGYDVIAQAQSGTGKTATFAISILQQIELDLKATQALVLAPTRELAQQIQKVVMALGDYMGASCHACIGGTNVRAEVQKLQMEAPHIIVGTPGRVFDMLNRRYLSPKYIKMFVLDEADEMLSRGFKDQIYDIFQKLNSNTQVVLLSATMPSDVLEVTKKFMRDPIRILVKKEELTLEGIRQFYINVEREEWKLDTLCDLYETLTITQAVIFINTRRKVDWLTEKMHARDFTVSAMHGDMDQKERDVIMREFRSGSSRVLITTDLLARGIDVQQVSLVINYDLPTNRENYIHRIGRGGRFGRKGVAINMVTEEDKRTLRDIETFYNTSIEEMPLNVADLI
Chain of Heat shock 70 kDa protein 1A (P0DMV8 whole entry): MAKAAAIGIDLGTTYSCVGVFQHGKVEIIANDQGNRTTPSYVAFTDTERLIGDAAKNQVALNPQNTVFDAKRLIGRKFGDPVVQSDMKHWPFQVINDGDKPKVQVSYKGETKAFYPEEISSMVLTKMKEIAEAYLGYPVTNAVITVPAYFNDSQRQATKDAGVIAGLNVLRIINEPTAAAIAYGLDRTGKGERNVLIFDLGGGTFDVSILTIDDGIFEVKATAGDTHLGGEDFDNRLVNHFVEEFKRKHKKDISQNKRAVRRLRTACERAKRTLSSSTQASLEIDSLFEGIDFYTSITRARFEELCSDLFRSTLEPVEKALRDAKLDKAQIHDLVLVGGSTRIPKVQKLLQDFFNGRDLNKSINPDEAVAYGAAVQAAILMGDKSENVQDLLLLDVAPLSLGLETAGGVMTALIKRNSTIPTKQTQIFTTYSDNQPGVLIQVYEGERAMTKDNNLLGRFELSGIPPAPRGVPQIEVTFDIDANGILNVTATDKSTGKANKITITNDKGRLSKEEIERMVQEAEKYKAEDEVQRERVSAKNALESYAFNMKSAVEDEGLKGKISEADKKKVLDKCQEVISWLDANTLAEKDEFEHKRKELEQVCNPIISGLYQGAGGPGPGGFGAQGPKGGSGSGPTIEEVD
Chain of Transitional endoplasmic reticulum ATPase (P55072 whole entry): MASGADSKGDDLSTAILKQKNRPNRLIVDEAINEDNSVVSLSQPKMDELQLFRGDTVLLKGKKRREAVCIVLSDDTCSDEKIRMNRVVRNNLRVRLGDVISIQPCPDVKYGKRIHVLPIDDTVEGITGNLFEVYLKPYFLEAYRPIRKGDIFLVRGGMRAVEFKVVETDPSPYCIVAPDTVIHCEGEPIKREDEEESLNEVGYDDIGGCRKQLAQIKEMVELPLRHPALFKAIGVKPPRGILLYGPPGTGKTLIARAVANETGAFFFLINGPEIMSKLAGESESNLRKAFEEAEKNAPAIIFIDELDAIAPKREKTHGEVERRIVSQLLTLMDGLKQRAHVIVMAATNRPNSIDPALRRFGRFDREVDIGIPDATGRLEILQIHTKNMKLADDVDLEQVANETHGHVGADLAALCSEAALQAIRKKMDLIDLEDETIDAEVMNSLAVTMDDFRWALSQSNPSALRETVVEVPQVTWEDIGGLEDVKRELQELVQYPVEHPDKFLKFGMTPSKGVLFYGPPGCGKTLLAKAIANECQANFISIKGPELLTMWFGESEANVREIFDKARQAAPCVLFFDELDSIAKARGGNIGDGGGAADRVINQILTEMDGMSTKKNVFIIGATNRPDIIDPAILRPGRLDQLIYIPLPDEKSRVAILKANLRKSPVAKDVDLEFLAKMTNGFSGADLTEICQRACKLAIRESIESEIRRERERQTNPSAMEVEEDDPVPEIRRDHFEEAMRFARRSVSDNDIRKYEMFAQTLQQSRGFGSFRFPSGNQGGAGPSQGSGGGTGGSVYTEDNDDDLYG

For the compound `C[C@H]1C[C@@]2(O[C@H]3C[C@H]4[C@@H]5CC[C@H]6C[C@H](O)CC[C@]6(C)[C@H]5[C@@H](O)C[C@]4(C)[C@H]3[C@@]2(C)O)OC1(C)C`, the inhibition result in [1] was “Active”.

`CC(C)=C[C@@H]1C[C@H](C)c2c(O)cc(C)c3c2C1=C(C)C(=O)C3=O` [ELISABATIN A]: the inhibition result in assay [2] is “Active”. Moreover, the 50% inhibitory concentration (IC50) in assay [3], in assay [4], in [5], in assay [6] and in [7] was > 100 µM throughout. The compound also showed an inhibition in assay [8] of 34%. This compound came in with a Kis in [9] of 55 µM.

In the case of `C=C1CC[C@@](C)(c2cc(Br)c(C)cc2O)[C@H]1C`, the inhibition entry in assay [2] and in assay [1] was “Active” in each case. Further, the IC50 in assay [3], in [4], in assay [5], in [6] and in [7] was > 100 µM each time. In assay [9], the Kis came to 3.86 µM.
